Measured values from ChEMBL document CHEMBL1150653, “Novel terpenoids from the formosan soft coral Cespitularia hypotentaculata” (2002).
Converted amounts (≈) assume the structure as drawn.

How the values were obtained:
Format in all cases: functional
HT-29 = test: Cytotoxicity against human HT-29 cells after 6 days by MTT assay; settings: HT-29, 144 h, read-out: ED50 (the source's name)
In short: (§1)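 Human cell lines: A549 (lung adenocarcinoma) and HT-29 (colon adenocarcinoma), obtained from a culture collection. The assay follows a previously published procedure.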

P388 = test: Cytotoxicity against mouse P388 cells after 3 days by MTT assay; settings: P388, 72 h, read-out: ED50 (the source's name)
In short: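 Mouse P-388 lymphocytic leukemia cells, obtained from an academic laboratory. The assay follows a previously published procedure.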

A549 = test: Cytotoxicity against human A549 cells after 6 days by MTT assay; settings: A549, 144 h, read-out: ED50 (the source's name); in short: as §1

| SMILES | EC50 (HT-29) | EC50 (P388) | EC50 (A549) |
| --- | --- | --- | --- |
| C=C1CC[C@@H]2CCc3coc(c3C2(C)C)C/C(C)=C/C(O)C1 (some centres undefined) [CESPITULARIN A] | 9.76 µg/mL (≈ 32.5 µM) | 3.66 µg/mL (≈ 12.2 µM) | 8.42 µg/mL (≈ 28 µM) |
| C=C1CC[C@@H]2CCC3=C(C2(C)C)[C@@](O)(C/C(C)=C/[C@@H](O)C1)OC3=O [CESPITULARIN D] | > 50 µg/mL | 3.86 µg/mL (≈ 11.6 µM) | > 50 µg/mL |
| C=C1CC/C=C(\C)Cc2occ3c2C(C)(C)[C@H](CC1)CC3 [CESPITULARIN B] | 9.25 µg/mL (≈ 32.5 µM) | 3.23 µg/mL (≈ 11.4 µM) | 7.96 µg/mL (≈ 28 µM) |
| C/C1=C\C[C@@H]2CCC3=C(C(=O)[C@@H]([C@@H](C)CC(=O)C1)[C@H]3O)C2(C)C [CESPITULARIN H] | 23.7 µg/mL (≈ 74.9 µM) | > 50 µg/mL | 9.32 µg/mL (≈ 29.5 µM) |
| C=C1CC/C=C(\C)C[C@@H](O)C2=C(C)CC[C@@H](CC1)C2(C)C [CESPITULARIN C] | 8.86 µg/mL (≈ 30.7 µM) | 0.01 µg/mL (≈ 0.0347 µM) | 0.12 µg/mL (≈ 0.416 µM) |
| C=C1CC[C@@H]2CCC3=C(C(=O)[C@@H](/C(C)=C/C(O)C1)[C@H]3O)C2(C)C (some centres undefined) [CESPITULARIN F] | > 50 µg/mL | > 50 µg/mL | 16.1 µg/mL (≈ 50.9 µM) |
| C=C1CC[C@@H]2CCC=C(C(=O)C/C(C)=C/C(O)C1)C2(C)C (some centres undefined) [CESPUTULARIN E] | 17.1 µg/mL (≈ 59.3 µM) | 4.66 µg/mL (≈ 16.2 µM) | 0.034 µg/mL (≈ 0.118 µM) |
| C=C1CC/C=C(\C)[C@@H]2C(=O)C3=C(CC[C@@H](CC1)C3(C)C)[C@@H]2O [CESPITULARIN G] | > 50 µg/mL | > 50 µg/mL | > 50 µg/mL |
